Sampled rows, rich in hits. Any-hit rate of the full collection: about 5.1%.
STAT3 blocker: STAT3 signaling inhibition | U3A cells, IL-6 STAT3-luciferase reporter, luminescence; host cell line lacks STAT1 | inhibition, % at 5.5 µM | 190,000 tested, 0.89% active | AID 862;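 active = inhibition above the mean inhibition across all screened compounds plus 3 SD, cut at about 44% in these data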
STAT3 act: STAT3 signaling activation; activation (% of control), % at 5.6 µM; U3A cells, IL-6 STAT3-luciferase reporter, luminescence; 100% = signal with IL-6 EC80 alone; 190,000 tested, 0.91% active;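 active = activation above the screen-wide mean of compound activation plus 3 SD, cut at about 130% in these data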
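Test system: Human STAT1-deficient U3A cells with stable STAT3-luciferase reporter | Also added: Interleukin-6, 33 ng/mL | Timing: Compound pre-incubation 1 h before IL-6, then 6 h stimulation at 37 °C | Technique: Luciferase reporter luminescence | Read-out: Percent of IL-6-only median luminescence | Benchmarks: IL-6-only wells as 100% reference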
APP 5'UTR act: APP 5'UTR luciferase reporter activation | SH-SY5Y APP 5'UTR luciferase reporter, luminescence; zero percent = DMSO vehicle wells | activation, % at 2 µM | 190,000 tested, 1% active | AID 1276;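 active = activation above a set limit, based on mean plus 3 SD of controls, cut at about 140% in these data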
NF-kB expr up: compounds increasing NF-kB expression in human neuronal cells; NF-kB reporter expression; stronger effect = higher value; AID 1239; fold change at 12.5 µM; 190,000 tested, 1.6% active; in the data active = fold change above about 3.3
STAT1 blocker: inhibitors of IFN-gamma induced STAT1 signaling. inhibition, % at 5.5 µM. AID 920. NIH 3T3 STAT1-luciferase reporter, luminescence. 200,000 tested, 0.35% active;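 active = inhibition above a set limit, the mean inhibition across all tested compounds plus 3 SD, cut at about 34% in these data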
STAT1 activator: STAT1 signaling activation. activation (% of control), % at 5.5 µM. NIH 3T3 STAT1-luciferase reporter, IFN-gamma, luminescence; 100% = IFN-gamma alone, no compound. 200,000 tested, 2.6% active;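 active = activation above the screen-wide mean activation plus 3 SD, cut at about 130% in these data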
A number is an active result.

For CCOC(=O)c1sc(=NC(=O)c2ccccc2)n(C)c1C the results were STAT3 blocker inactive, STAT3 act inactive, APP 5'UTR act 180, NF-kB expr up 6.7, STAT1 blocker inactive and STAT1 activator 138.
For COc1cc(CNC(=O)c2cccc(COc3ccc(Cl)cc3)c2)cc(OC)c1 the results were STAT3 blocker inactive, STAT3 act inactive, APP 5'UTR act 139, NF-kB expr up inactive, STAT1 blocker inactive and STAT1 activator inactive.
Screening O=C(Nc1ccccc1C(=O)NCc1ccccc1)c1ccccc1Br returned STAT3 blocker inactive, STAT3 act inactive, APP 5'UTR act inactive, NF-kB expr up inactive, STAT1 blocker inactive and STAT1 activator inactive.
Screening O=C(Nc1nnc(SCC(=O)N2CCCc3ccccc32)s1)c1cccc2ccccc12 returned STAT3 blocker inactive, STAT3 act inactive, APP 5'UTR act inactive, NF-kB expr up inactive, STAT1 blocker inactive and STAT1 activator inactive.
For CS(=O)(=O)c1ccc2nc(NC(=O)c3ccco3)sc2c1 the results were STAT3 blocker inactive, STAT3 act inactive, APP 5'UTR act inactive, NF-kB expr up inactive, STAT1 blocker inactive and STAT1 activator 131.
O=C(Nc1ccccc1C(=O)O)c1ccc(Cl)c(S(=O)(=O)N2CCOCC2)c1 was read as STAT3 blocker inactive, STAT3 act inactive, APP 5'UTR act inactive, NF-kB expr up inactive, STAT1 blocker 51 and STAT1 activator inactive.
Screening CC1=NNC(=O)C1C(c1ccccc1)C(C#N)C#N (stereo not given) returned STAT3 blocker inactive, STAT3 act inactive, NF-kB expr up inactive, STAT1 blocker inactive and STAT1 activator inactive.
Screening c1ccc2c(c1)OCCOCCOCCOCCOc1ccccc1OCCOCCOCCO2 returned STAT3 blocker inactive, STAT3 act inactive, APP 5'UTR act inactive, NF-kB expr up inactive, STAT1 blocker inactive and STAT1 activator inactive.
`COc1cccc(/C=N/n2c(-c3ccco3)nc3ccccc3c2=O)c1OC` gave STAT3 blocker inactive, STAT3 act inactive, APP 5'UTR act inactive, NF-kB expr up inactive, STAT1 blocker inactive and STAT1 activator inactive.
Cc1ccc(C(=O)OCC(=O)c2cc(C)n(CC3CCCO3)c2C)cc1 (stereo not given) was read as STAT3 blocker inactive, STAT3 act inactive, APP 5'UTR act inactive, NF-kB expr up inactive, STAT1 blocker inactive and STAT1 activator 140.
C/C(=N/NC(=O)c1ccoc1C)c1ccc(N2CCOCC2)cc1 was read as STAT3 blocker inactive, STAT3 act inactive, APP 5'UTR act 202, NF-kB expr up inactive, STAT1 blocker inactive and STAT1 activator 146.
Screening CCc1ccc(NC(=O)Cn2c3[n+](c4c(F)c(F)ccc42)CCCCC3)cc1 returned STAT3 blocker inactive, STAT3 act inactive, APP 5'UTR act inactive, NF-kB expr up inactive, STAT1 blocker inactive and STAT1 activator inactive.
`Cc1csc(NC(=O)c2cncc(Br)c2)n1` gave STAT3 blocker inactive, STAT3 act inactive, APP 5'UTR act inactive, NF-kB expr up 3.34, STAT1 blocker inactive and STAT1 activator inactive.
`CCN(CC)CCCN1CC(O)=C(c2nc3ccccc3s2)C1=N` gave STAT3 blocker inactive, STAT3 act inactive, APP 5'UTR act inactive, NF-kB expr up inactive, STAT1 blocker inactive and STAT1 activator inactive.
For O=C(Nc1cnc2ccccc2c1)c1ccncc1 the results were STAT3 blocker inactive, STAT3 act inactive, APP 5'UTR act inactive, NF-kB expr up 3.5, STAT1 blocker inactive and STAT1 activator 130.
c1ccc(CN=C2NN=C(c3ccccc3)CS2)cc1 was read as STAT3 blocker inactive, STAT3 act inactive, APP 5'UTR act inactive, NF-kB expr up inactive, STAT1 blocker inactive and STAT1 activator 138.
`C=CCn1c(C)cc(C2=NNC(=NCc3ccccc3)SC2)c1C` gave STAT3 blocker inactive, STAT3 act inactive, APP 5'UTR act 138.8, NF-kB expr up inactive, STAT1 blocker inactive and STAT1 activator inactive.
Screening CC(C)C(=O)NNc1nc2ccccc2s1 returned STAT3 blocker inactive, STAT3 act inactive, APP 5'UTR act inactive, NF-kB expr up inactive, STAT1 blocker inactive and STAT1 activator 132.4.
Brc1ccc(Nc2nc(-c3cccnc3)cs2)cc1 was read as STAT3 blocker inactive, STAT3 act 165, APP 5'UTR act inactive, NF-kB expr up inactive, STAT1 blocker inactive and STAT1 activator 131.
O=C(CN1C(=O)c2ccccc2C1=O)Nc1ccccc1C(=O)NC1CCCCC1 was read as STAT3 blocker inactive, STAT3 act inactive, NF-kB expr up inactive, STAT1 blocker inactive and STAT1 activator inactive.
For CC(=O)c1ccc(NC(=O)c2cn(-c3ccccc3)nc2-c2ccncc2)cc1 the results were STAT3 blocker inactive, STAT3 act inactive, NF-kB expr up inactive, STAT1 blocker inactive and STAT1 activator inactive.
For CN(C)C(=O)CN(c1ccc(F)c(Cl)c1)S(C)(=O)=O the results were STAT3 blocker inactive, STAT3 act 135, APP 5'UTR act inactive, NF-kB expr up inactive, STAT1 blocker inactive and STAT1 activator inactive.
For CCCc1cc(C(=O)Nc2ccc(C)cc2)no1 the results were STAT3 blocker inactive, STAT3 act inactive, APP 5'UTR act inactive, NF-kB expr up inactive, STAT1 blocker inactive and STAT1 activator 135.
Screening CCSc1nnc(NC(=O)CCCOc2ccc(C)cc2)s1 returned STAT3 blocker inactive, STAT3 act inactive, APP 5'UTR act inactive, NF-kB expr up inactive, STAT1 blocker inactive and STAT1 activator inactive.
`CCOc1ccccc1CN1C(=O)c2ccccc2C1C(=O)NC(C)CC` (stereo not given) gave STAT3 blocker inactive, STAT3 act inactive, APP 5'UTR act inactive, NF-kB expr up inactive, STAT1 blocker inactive and STAT1 activator inactive.
CC1=Nc2cc([N+](=O)[O-])ccc2NC(C)(C)C1 was read as STAT3 blocker inactive, STAT3 act inactive, APP 5'UTR act 136, NF-kB expr up inactive, STAT1 blocker inactive and STAT1 activator inactive.
`O=c1oc2ccccc2cc1-c1ccc(O)cc1` gave STAT3 blocker inactive, STAT3 act inactive, APP 5'UTR act inactive, NF-kB expr up inactive, STAT1 blocker inactive and STAT1 activator 134.
For COc1cc(/C=C(\C#N)c2nc3ccccc3[nH]2)c([N+](=O)[O-])cc1OCc1ccccc1 the results were STAT3 blocker inactive, STAT3 act 136.6, APP 5'UTR act inactive, NF-kB expr up inactive, STAT1 blocker inactive and STAT1 activator inactive.
O=C(Cc1ccc([N+](=O)[O-])cc1)N1N=C(c2ccncc2)CC1(O)C(F)(F)F (stereo not given) was read as STAT3 blocker inactive, STAT3 act inactive, APP 5'UTR act inactive, NF-kB expr up inactive, STAT1 blocker inactive and STAT1 activator inactive.
`CCOC(=O)CSc1ccc(-c2nc3cc(C)c(C)cc3[nH]2)cn1` gave STAT3 blocker inactive, STAT3 act inactive, APP 5'UTR act inactive, NF-kB expr up inactive, STAT1 blocker inactive and STAT1 activator inactive.
CCN(CC)C(=O)c1c(NC(=O)c2ccccc2)sc(C)c1C was read as STAT3 blocker inactive, STAT3 act inactive, APP 5'UTR act inactive, NF-kB expr up inactive, STAT1 blocker inactive and STAT1 activator inactive.
Screening N/C(=N\OC(=O)c1ccc2c(c1)OCO2)c1ccc([N+](=O)[O-])cc1 returned STAT3 blocker inactive, STAT3 act inactive, APP 5'UTR act inactive, NF-kB expr up inactive, STAT1 blocker inactive and STAT1 activator 129.
Cc1ccc2nc(SCC(=O)N/N=C/c3ccco3)cc(C)c2c1 was read as STAT3 blocker inactive, STAT3 act inactive, APP 5'UTR act inactive, NF-kB expr up inactive, STAT1 blocker inactive and STAT1 activator inactive.

Screening data (PubChem)
